# Measurements as given in ChEMBL document CHEMBL1149272, “Catecholic flavonoids acting as telomerase inhibitors” (J Med Chem, 2004).
# Calls of active or inactive are those of the source. No cut-off for these calls is given here.
# Target: T1, Telomerase reverse transcriptase (Homo sapiens, UniProt O14746)
# Assay: Inhibition of human telomerase from HEK293 cell extracts by Flash-Plate assay
# Type: cell-free
# Details: not given
# Procedure, shortened: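 Affinity-enriched telomerase extract from HEK293 cells overexpressing telomerase, adjusted to 5 fmol dNTP incorporation min-1 µL-1, in buffer with 50 mM Tris-acetate pH 8.5, 150 mM K acetate, 1 mM MgCl2, 1 mM EGTA. Buffer also held 10 µM dATP, 20 µM dGTP, 120 µM TTP and 500 nM 5'-biotinylated primer. Compounds in DMSO at 0.01-10 µM; 2 h at 37 °C. Elongated primer hybridized to a 33P-labeled complementary probe, captured on streptavidin Flash-Plate; IC50 from radioactivity.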
# T1 sequence (O14746 whole entry): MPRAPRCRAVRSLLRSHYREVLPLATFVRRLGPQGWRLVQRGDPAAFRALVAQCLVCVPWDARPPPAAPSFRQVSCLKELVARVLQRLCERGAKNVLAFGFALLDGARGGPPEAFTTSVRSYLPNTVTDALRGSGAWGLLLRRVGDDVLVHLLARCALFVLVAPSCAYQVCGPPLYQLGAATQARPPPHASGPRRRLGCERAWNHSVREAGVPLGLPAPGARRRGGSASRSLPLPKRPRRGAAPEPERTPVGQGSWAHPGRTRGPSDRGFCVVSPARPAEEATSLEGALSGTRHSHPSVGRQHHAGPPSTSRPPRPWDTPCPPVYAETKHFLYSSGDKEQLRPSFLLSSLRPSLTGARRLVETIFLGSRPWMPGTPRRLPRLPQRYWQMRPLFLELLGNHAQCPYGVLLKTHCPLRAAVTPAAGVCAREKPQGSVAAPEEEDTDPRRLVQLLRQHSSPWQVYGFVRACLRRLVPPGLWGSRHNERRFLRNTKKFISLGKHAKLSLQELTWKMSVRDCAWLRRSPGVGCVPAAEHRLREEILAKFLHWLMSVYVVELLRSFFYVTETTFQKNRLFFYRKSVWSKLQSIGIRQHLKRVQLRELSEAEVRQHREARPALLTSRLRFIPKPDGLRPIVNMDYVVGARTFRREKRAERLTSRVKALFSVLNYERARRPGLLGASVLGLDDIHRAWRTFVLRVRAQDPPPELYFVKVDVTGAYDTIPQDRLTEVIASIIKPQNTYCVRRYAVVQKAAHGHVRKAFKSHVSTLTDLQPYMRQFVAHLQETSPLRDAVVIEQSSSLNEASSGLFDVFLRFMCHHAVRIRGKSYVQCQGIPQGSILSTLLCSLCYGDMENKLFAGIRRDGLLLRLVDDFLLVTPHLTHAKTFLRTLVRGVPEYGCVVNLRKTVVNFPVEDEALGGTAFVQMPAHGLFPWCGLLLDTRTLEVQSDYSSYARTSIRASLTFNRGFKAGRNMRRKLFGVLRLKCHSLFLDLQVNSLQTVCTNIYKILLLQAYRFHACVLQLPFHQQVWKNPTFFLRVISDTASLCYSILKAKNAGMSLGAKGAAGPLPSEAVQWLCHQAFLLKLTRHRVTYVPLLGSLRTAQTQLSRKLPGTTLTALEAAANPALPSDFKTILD
row,IC50 [µM],SMILES
1,36,"O=c1cc(-c2ccccc2)oc2c(O)c(O)ccc12 [7,8-DIHYDROXYFLAVONE]"
2,> 40,COc1ccc2c(=O)cc(-c3ccc(O)c(O)c3)oc2c1OC
3,> 40,COc1ccc2c(=O)cc(-c3ccc4[nH]c(=O)c(=O)[nH]c4c3)oc2c1OC
4,> 40,O=c1cc(-c2ccc(O)c(O)c2)oc2c(O)cccc12
5,0.47,COc1ccc2c(=O)cc(-c3ccc4[nH]c(CCCN(C)C)nc4c3)oc2c1OC
6,6,O=C(/C=C/c1ccc(O)c(O)c1)c1ccc(O)c(O)c1O
7,1.7,O=C(/C=C/c1ccc(O)c(O)c1)c1ccc(O)c(O)c1
8,11.7,COc1ccc(-c2cc(=O)c3ccc(O)c(O)c3o2)cc1OC
9,11,COc1ccc(-c2cc(=O)c3ccc(O)c(O)c3o2)cc1O
10,> 40,O=c1cc(-c2ccc(O)c(O)c2)oc2ccccc12
11,> 40,Cc1nc2cc(-c3cc(=O)c4ccc(O)c(O)c4o3)ccc2[nH]1
12,> 40,O=c1cc(-c2ccc(O)c(O)c2)oc2cc(O)ccc12
13,1.2,O=c1[nH]c2ccc(-c3cc(=O)c4ccc(O)c(O)c4o3)cc2[nH]1
14,50,O=c1cc(-c2cccc(O)c2)oc2c(O)c(O)ccc12
15,22.1,COc1ccc2c(=O)cc(-c3ccc4[nH]c(C)nc4c3)oc2c1OC
16,0.2,O=c1cc(-c2ccc(O)c(O)c2)oc2c(O)c(O)ccc12
17,0.82,O=c1cc(-c2ccc(O)c(O)c2)oc2c(O)c(O)c(Cl)cc12
18,4,O=c1cc(-c2ccc3[nH]cnc3c2)oc2c(O)c(O)ccc12
19,> 40,O=c1[nH]c2ccc(-c3cc(=O)c4ccc(O)c(O)c4o3)cc2[nH]c1=O

# Target: T1, Telomerase reverse transcriptase
# Details: A-431, 1 uM
row,inhibition [%],SMILES
1,50,O=c1cc(-c2ccc(O)c(O)c2)oc2c(O)c(O)ccc12

# Target: DNA-directed RNA polymerase (Enterobacteria phage T3) (UniProt P07659)
# Sequence (P07659 whole entry): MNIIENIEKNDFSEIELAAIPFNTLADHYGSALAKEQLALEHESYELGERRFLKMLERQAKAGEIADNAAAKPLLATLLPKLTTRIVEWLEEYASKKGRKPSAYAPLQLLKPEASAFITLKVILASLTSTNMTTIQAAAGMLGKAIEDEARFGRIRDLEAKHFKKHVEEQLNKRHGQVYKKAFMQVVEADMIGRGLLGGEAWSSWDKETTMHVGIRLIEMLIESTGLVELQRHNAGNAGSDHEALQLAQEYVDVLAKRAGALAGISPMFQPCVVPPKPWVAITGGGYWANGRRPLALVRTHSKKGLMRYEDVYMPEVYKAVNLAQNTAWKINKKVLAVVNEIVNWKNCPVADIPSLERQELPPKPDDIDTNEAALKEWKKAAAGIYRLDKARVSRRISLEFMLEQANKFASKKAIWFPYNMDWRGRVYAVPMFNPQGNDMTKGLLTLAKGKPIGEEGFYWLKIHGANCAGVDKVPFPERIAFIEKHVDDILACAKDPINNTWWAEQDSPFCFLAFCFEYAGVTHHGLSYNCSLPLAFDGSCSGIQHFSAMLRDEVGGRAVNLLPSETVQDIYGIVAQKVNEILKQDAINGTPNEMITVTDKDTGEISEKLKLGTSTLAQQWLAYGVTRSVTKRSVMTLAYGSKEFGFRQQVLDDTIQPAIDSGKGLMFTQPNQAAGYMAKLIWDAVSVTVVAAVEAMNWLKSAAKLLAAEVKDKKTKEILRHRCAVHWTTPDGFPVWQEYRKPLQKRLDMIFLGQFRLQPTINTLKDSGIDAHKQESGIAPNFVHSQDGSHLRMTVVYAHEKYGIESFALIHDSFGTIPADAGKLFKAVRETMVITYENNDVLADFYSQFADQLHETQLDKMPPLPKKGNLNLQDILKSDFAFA
# Assay: Inhibition of T3 RNA polymerase up to 2 uM
# Details: not given
row,Activity,SMILES
1,inactive,O=c1cc(-c2ccc(O)c(O)c2)oc2c(O)c(O)ccc12

# Target: T1, Telomerase reverse transcriptase
# Details: 1 uM
row,inhibition [%],SMILES
1,50,O=c1cc(-c2ccc(O)c(O)c2)oc2c(O)c(O)ccc12
